Experimental data from ChEMBL document CHEMBL1152809, “Structure-activity relationships of orotidine-5'-monophosphate decarboxylase inhibitors as anticancer agents” (J Med Chem, 2009).
Active and inactive are the calls of the source. The calls are words filed in the database; no cut-off is given here.

Columns and labels:
[1] = biological target: T1, Uridine 5'-monophosphate synthase (Homo sapiens, UniProt P11172); experiment: (§1) Irreversible inhibition of human ODCase
T1 sequence (P11172 whole entry): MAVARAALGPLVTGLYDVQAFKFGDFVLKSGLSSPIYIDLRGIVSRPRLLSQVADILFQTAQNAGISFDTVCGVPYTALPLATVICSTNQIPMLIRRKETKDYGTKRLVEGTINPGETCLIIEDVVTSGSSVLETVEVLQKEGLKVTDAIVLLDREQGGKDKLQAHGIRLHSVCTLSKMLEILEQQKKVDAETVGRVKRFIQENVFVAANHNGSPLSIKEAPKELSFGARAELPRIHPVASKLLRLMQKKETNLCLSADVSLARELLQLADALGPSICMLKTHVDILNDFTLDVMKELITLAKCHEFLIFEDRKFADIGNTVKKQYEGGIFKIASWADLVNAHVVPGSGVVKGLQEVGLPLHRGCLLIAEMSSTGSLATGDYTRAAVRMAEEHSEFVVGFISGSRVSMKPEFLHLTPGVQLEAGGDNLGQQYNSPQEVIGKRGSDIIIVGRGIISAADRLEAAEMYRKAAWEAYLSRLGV

[2] = biological target: T2, Uridine 5'-monophosphate synthase (Homo sapiens) (UniProt P11172); experiment: as §1
T2 sequence (whole entry): T1 sequence (P11172 whole entry)

SNB-19 [3] = experiment: Antitumor activity against human SNB19 cells up to 50 uM after 3 days by WST1 assay; type: functional, cell-based
Method in brief: (§2)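 Cell lines grown in Iscove's MDM with 5% FCS, 50 µM 2-mercaptoethanol, penicillin and streptomycin; suspension lines kept at 0.5-1.5 × 10^6 cells/mL, adherent lines subconfluent. Cells seeded in triplicate at 10^4 cells/100 µL. Compounds were dissolved in water and added immediately at 0 to 100 µM final. WST.1 read at 440 nm on day 3; IC50 taken from OD versus concentration plots.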

T47D [4] = experiment: Antitumor activity against human T47D cells up to 50 uM after 3 days by WST1 assay; type: functional, cell-based; method in brief: as §2
PC-3 = experiment: Antitumor activity against human PC3 cells up to 50 uM after 3 days by WST1 assay; type: functional, cell-based; method in brief: as §2
OCI-AML2 = experiment: Antitumor activity against human OCI-AML2 cells after 3 days by WST1 assay; type: functional, cell-based; details: OCI-AML2, 72 h; method in brief: as §2
MCF7 = experiment: Antitumor activity against human MCF7 cells after 3 days by WST1 assay; type: functional, cell-based; details: MCF7, 72 h; method in brief: as §2
Homo sapiens = species on record: Homo sapiens; experiment: Induction of apoptosis in human OCI-My 2 cells 4 uM by […]/propidium iodide staining assay; type: functional, cell-based
Method in brief: (§3)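 Cells seeded in duplicate at 10^5 cells/mL; inhibitors added straight after seeding at 4 µM final, water in control wells. Cells harvested every 24 h, washed in PBS, stained with Annexin V/propidium iodide (1:200) and analysed by FACS; apoptotic cells scored as Annexin V+/PI-, necrotic as Annexin V+/PI+.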

[5] = Antitumor activity against human OCI-AML1 cells after 3 days by WST1 assay; type: functional, cell-based; details: ML1, 72 h; method in brief: as §2
[6] = Cytotoxicity against human CCD-967 cells up to 50 uM after 3 days by WST1 assay; type: cell-based; details: ccd-967, 72 h
Method in brief: (§4)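 Cells grown in Iscove's MDM with 5% FCS, 50 µM 2-mercaptoethanol and antibiotics, kept subconfluent if adherent. Seeded in triplicate at 10^4 cells/100 µL with compounds (in water) added at once, 0 to 100 µM final. WST.1 formazan read at 440 nm on day 3; IC50 from OD versus concentration.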

OCI-Ly7 = experiment: Induction of apoptosis in human OCI-LY7 cells 4 uM by […]/propidium iodide staining assay; type: functional, cell-based; method in brief: as §3
ML1 = experiment: Induction of apoptosis in human OCI-AML1 cells by […]/propidium iodide staining assay; type: functional, cell-based; method in brief: as §3
SKW3 = experiment: Induction of apoptosis in human SKW3 cells at 4 uM by annexin V/propidium iodide staining assay
[7] = Antitumor activity against human MDA468 cells after 3 days by WST1 assay; type: functional, cell-based; details: MDA-MB-468, 72 h; method in brief: as §2
Hs-578T [8] = experiment: Antitumor activity against human Hs 578T cells up to 50 uM after 3 days by WST1 assay; type: functional, cell-based; method in brief: as §2
[9] = Antitumor activity against human OCI-LY7 cells after 3 days by WST1 assay; type: functional, cell-based; details: OCI-Ly7, 72 h; method in brief: as §2
[10] = Antitumor activity against human OCI-My 2 cells after 3 days by WST1 assay; type: functional, cell-based; details: 72 h; method in brief: as §2
[11] = Antitumor activity against human SKW3 cells after 3 days by WST1 assay; type: functional, cell-based; details: SKW3, 72 h; method in brief: as §2
[12] = Antitumor activity against human LOX cells after 3 days by WST1 assay; type: functional, cell-based; details: 72 h; method in brief: as §2
[13] = biological target: Orotidine 5'-phosphate decarboxylase (Methanobacterium thermoautotrophicum, UniProt O26232); experiment: Reversible inhibition of Methanobacterium thermoautotrophicum ODCase; parameters: species or system Methanothermobacter thermautotrophicus
Method in brief: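 Inhibitor levels span 0-1.0 µM up to 0-4.0 mM depending on compound. Rates from heat flow fitted to a competitive model for Ki; experiments in triplicate.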

[14] = biological target: T1, Uridine 5'-monophosphate synthase; experiment: Reversible inhibition of human ODCase
Method in brief: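 Human ODCase at 60 nM in 50 mM Tris, 1 mM DTT, assayed by ITC at 37 °C. Enzyme mixed with inhibitor (stocks in 50 mM Tris pH 7.5) and the reaction started with OMP, 15 or 20 µM final. Inhibitor ranges from 0-1.0 µM up to 0-500 µM. Ki from direct fit of decarboxylation rates; triplicates.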

PBMC = experiment: Cytotoxicity against human PBMC cells by WST1 assay; type: cell-based
Method in brief: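 Donor PBMCs isolated on Ficoll-Hypaque from blood diluted 1:1 in PBS, washed twice in PBS and stimulated with 3 µg/mL concanavalin A. Seeded in triplicate at 10^5 cells/100 µL; compounds in water added immediately, 0-100 µM final. WST.1 absorbance at 440 nm on day 3; IC50 from OD versus concentration plots.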

[15] = Cytotoxicity against human CCD-967 cells up to 4 uM after 3 days by WST1 assay; type: cell-based; details: ccd-967, 72 h; method in brief: as §4
T47D [16] = experiment: Antitumor activity against human T47D cells up to 4 uM after 3 days by WST1 assay; type: functional, cell-based; method in brief: as §2
COLO 205 = experiment: Antitumor activity against human COLO205 cells after 3 days by WST1 assay; type: functional, cell-based; details: COLO 205, 72 h; method in brief: as §2
SNB-19 [17] = experiment: Antitumor activity against human SNB19 cells up to 4 uM after 3 days by WST1 assay; type: functional, cell-based; method in brief: as §2
OVCAR-4 = experiment: Antitumor activity against human OVCAR4 cells after 3 days by WST1 assay; type: functional, cell-based; details: OVCAR-4, 72 h; method in brief: as §2
Hs-578T [18] = experiment: Antitumor activity against human Hs 578T cells up to 4 uM after 3 days by WST1 assay; type: functional, cell-based; method in brief: as §2

Chain of Orotidine 5'-phosphate decarboxylase (O26232 whole entry): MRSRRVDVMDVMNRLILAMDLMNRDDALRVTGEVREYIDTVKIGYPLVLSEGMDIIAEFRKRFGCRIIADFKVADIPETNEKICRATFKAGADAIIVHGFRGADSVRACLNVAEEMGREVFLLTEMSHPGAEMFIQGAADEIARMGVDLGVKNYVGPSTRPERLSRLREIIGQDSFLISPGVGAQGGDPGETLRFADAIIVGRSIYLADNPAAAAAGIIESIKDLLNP

SMILES | IC50 (OCI-AML2) [nM] | IC50 (MCF7) [nM] | Ki [13] [nM] | Ki [14] [nM] | IC50 (COLO 205) [nM] | IC50 (OVCAR-4) [nM] | Activity (Homo sapiens) | IC50 [5] [nM] | Activity (OCI-Ly7) | Activity (ML1) | Activity (SKW3) | IC50 [7] [nM] | IC50 [9] [nM] | IC50 [10] [nM] | IC50 [11] [nM] | IC50 [12] [nM] | IC50 (PBMC) [nM] | Activity [15] | Activity (T47D [16]) | Activity (SNB-19 [17]) | also measured
O=c1[nH]c(=O)n([C@@H]2O[C@H](COP(=O)(O)O)[C@@H](O)[C@H]2O)c(I)c1F | – | – | – | – | – | – | – | – | – | – | – | – | – | – | – | – | – | – | – | – | Ki [1]: 1100 nM; Kinact [2]: 158 h⁻¹
O=c1[nH]c(=O)n([C@@H]2O[C@H](COP(=O)(O)O)[C@@H](O)[C@H]2O)cc1F | – | – | 645000 | 98000 | – | – | – | – | – | – | – | – | – | – | – | – | – | – | – | – | –
CCc1c(F)c(=O)[nH]c(=O)n1[C@@H]1O[C@H](COP(=O)(O)O)[C@@H](O)[C@H]1O | – | – | 29000 | 350 | – | – | – | – | – | – | – | – | – | – | – | – | – | – | – | – | –

Now from value to molecule, other results behind:

IC50 (OCI-AML2) [nM] | IC50 (MCF7) [nM] | Ki [13] [nM] | Ki [14] [nM] | IC50 (COLO 205) [nM] | IC50 (OVCAR-4) [nM] | SMILES | Activity (Homo sapiens) | IC50 [5] [nM] | Activity (OCI-Ly7) | Activity (ML1) | Activity (SKW3) | IC50 [7] [nM] | IC50 [9] [nM] | IC50 [10] [nM] | IC50 [11] [nM] | IC50 [12] [nM] | IC50 (PBMC) [nM] | Activity [15] | Activity (T47D [16]) | Activity (SNB-19 [17]) | also measured
700 | 23700 | – | – | – | – | O=Cc1c(F)c(=O)[nH]c(=O)n1[C@@H]1O[C@H](CO)[C@@H](O)[C@H]1O | Active | 300 | Active | Active | Active | 1900 | 600 | 400 | 300 | 400 | – | – | – | – | Activity (SNB-19 [3]): inactive; Activity (T47D [4]): inactive; Activity (PC-3): inactive; Activity [6]: Not Active; Activity (Hs-578T [8]): inactive
900 | 1400 | – | – | 3300 | 2000 | Nc1c(F)c(=O)[nH]c(=O)n1[C@@H]1O[C@H](CO)[C@@H](O)[C@H]1O | Active | 700 | Active | Active | Active | 2600 | 1300 | 900 | 600 | 3400 | > 10000 | Not Active | inactive | inactive | Activity (Hs-578T [18]): inactive
700 | 1000 | – | – | 3800 | 1500 | [N-]=[N+]=Nc1c(F)c(=O)[nH]c(=O)n1[C@@H]1O[C@H](CO)[C@@H](O)[C@H]1O | Active | 600 | Active | Active | Active | 1800 | 700 | 600 | 400 | 2300 | > 10000 | Not Active | inactive | inactive | Activity (Hs-578T [18]): inactive
